# Experiments:
# Type in all cases: functional
# Human alphaherpesvirus 1 = assay: Minimum inhibitory concentration required for antiviral activity to reduce TK-HSV-1 (B2006) induced cytopathicity in human embryonic skin-muscle cells (ESM)
# Method in brief: (§1)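 Endpoint is the compound concentration that reduces virus-induced cytopathicity in the host cell monolayer by 50%.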
# HeLa = assay: Minimum inhibitory concentration to reduce cytopathicity by 50% in morphology of human carcinoma cells (HeLa)
# Method in brief: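 Cytotoxicity endpoint is the minimum compound concentration that causes a microscopically detectable alteration of normal host cell morphology.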
# HEL [1] = assay: Minimum inhibitory concentration to reduce cytopathicity by 50% in proliferation of human embryonic lung cells (HEL)
# Method in brief: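 Host cell toxicity is read as the compound concentration that reduces HEL cell proliferation by 50%.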
# HEL [2] = assay: Minimum inhibitory concentration required for antiviral activity to reduce Cytomegalovirus (CMV) (AD-169) induced cytopathicity in human embryonic lung cells (HEL); method in brief: as §1
# ESM = assay: Minimum inhibitory concentration to reduce cytopathicity by 50% in morphology of human embryonic skin-muscle cells (ESM)
# Vaccinia virus = assay: Minimum inhibitory concentration required for antiviral activity to reduce Vaccinia virus (VV) induced cytopathicity in human embryonic skin-muscle cells (ESM); details: Orthopoxvirus vaccinia; method in brief: as §1
# [3] = test system: Respiratory syncytial virus; assay: Minimum inhibitory concentration required for antiviral activity to reduce Respiratory syncytial virus (RSV) (Long) induced cytopathicity in human carcinoma cells (HeLa); method in brief: as §1
# MDCK [4] = assay: Minimum inhibitory concentration required for antiviral activity to reduce influenza B virus (Singapore) induced cytopathicity in Madin-Darby canine kidney cells (MDCK); details: Canis lupus familiaris; method in brief: as §1
# [5] = test system: Vesicular stomatitis virus; assay: Minimum inhibitory concentration required for antiviral activity to reduce Vesicular stomatitis virus (VSV) induced cytopathicity in human embryonic skin-muscle cells (ESM); method in brief: as §1
# HEL [6] = assay: Minimum inhibitory concentration required for antiviral activity to reduce TK Varicella Zoster virus (VZV) (07/1) induced cytopathicity in human embryonic lung cells (HEL)
# HEL [7] = assay: Minimum inhibitory concentration required for antiviral activity to reduce Cytomegalovirus (CMV) (Davis) induced cytopathicity in human embryonic lung cells (HEL); method in brief: as §1
# MDCK [8] = assay: Minimum inhibitory concentration required for antiviral activity to reduce Influenza A virus (Ishikawa) induced cytopathicity in Madin-Darby canine kidney cells (MDCK); details: Canis lupus familiaris; method in brief: as §1
# MDCK [9] = assay: Minimum inhibitory concentration to reduce cytopathicity by 50% in morphology of Madin-Darby canine kidney cells (MDCK); details: Canis lupus familiaris
# HEL [10] = assay: Minimum inhibitory concentration required for antiviral activity to reduce Varicella Zoster virus (VZV) (Oka) induced cytopathicity in human embryonic lung cells (HEL)
SMILES,MIC (Human alphaherpesvirus 1) [µg/mL],MIC (HeLa) [µg/mL],MIC (HEL [1]) [µg/mL],MIC (HEL [2]) [µg/mL],MIC (ESM) [µg/mL],MIC (Vaccinia virus) [µg/mL],MIC [3] [µg/mL],MIC (MDCK [4]) [µg/mL],MIC [5] [µg/mL],MIC (HEL [6]) [µg/mL],MIC (HEL [7]) [µg/mL],MIC (MDCK [8]) [µg/mL],MIC (MDCK [9]) [µg/mL],MIC (HEL [10]) [µg/mL]
CCCCCc1nc2c(N)ncnc2n1[C@H]1C[C@H](O)[C@@H](CO)O1,> 100,100,30,10,> 200,150,> 100,> 100,70,20,10,> 100,100,20
C/C=C\c1nc2c(N)ncnc2n1[C@H]1C[C@H](O)[C@@H](CO)O1,> 100,> 200,> 50,> 50,≥ 100,> 100,> 200,> 200,> 100,> 50,> 50,> 200,> 200,> 50
CCC/C=C\c1nc2c(N)ncnc2n1[C@H]1C[C@H](O)[C@@H](CO)O1,> 100,> 200,40,> 50,≥ 200,> 100,100,> 200,> 100,> 50,> 50,> 200,> 200,> 50
NC(=O)c1ncn([C@@H]2O[C@H](CO)[C@@H](O)[C@H]2O)n1 [RIBAVIRIN],> 300,–,–,–,> 400,70,–,–,> 400,–,–,–,–,–
CCCC#Cc1nc2c(N)ncnc2n1[C@H]1C[C@H](O)[C@@H](CO)O1,100,100,10,10,400,150,> 100,> 100,70,20,10,30,100,40
CCc1nc2c(N)ncnc2n1[C@H]1C[C@H](O)[C@@H](CO)O1,300,> 200,> 200,70,> 400,> 400,> 200,> 200,> 400,55,70,> 200,> 200,> 100
O=c1[nH]c(=O)n([C@H]2C[C@H](O)[C@@H](CO)O2)cc1/C=C/Br [BRIVUDINE],> 200,–,> 200,70,> 400,2,–,–,> 400,> 10,70,–,–,0.004
CCCc1nc2c(N)ncnc2n1[C@H]1C[C@H](O)[C@@H](CO)O1,> 300,> 200,170,20,> 400,70,> 200,> 200,400,7,20,> 200,> 200,20
Nc1ncnc2c1ncn2[C@H]1C[C@H](O)[C@@H](CO)O1 [DEOXYADENOSINE],> 400,200,–,> 100,> 400,> 400,20,> 200,> 400,> 100,> 100,> 200,> 200,> 100
CCCCC/C=C\c1nc2c(N)ncnc2n1[C@H]1C[C@H](O)[C@@H](CO)O1,> 40,100,20,30,> 100,20,14,> 100,> 40,10,20,12,100,15
Nc1nc2c(ncn2COCCO)c(=O)[nH]1 [ACYCLOVIR],100,–,> 200,35,> 400,> 400,–,–,> 400,–,50,–,–,–
CCCCCCCc1nc2c(N)ncnc2n1[C@H]1C[C@H](O)[C@@H](CO)O1,> 40,100,13,4,> 100,20,20,> 100,> 40,6,4,20,100,10
CC#Cc1nc2c(N)ncnc2n1[C@H]1C[C@H](O)[C@@H](CO)O1,150,> 200,40,20,> 400,300,> 200,> 200,150,40,20,> 200,> 200,40
C#Cc1nc2c(N)ncnc2n1[C@H]1C[C@H](O)[C@@H](CO)O1,> 4,4,2,2,10,> 4,> 4,> 20,> 4,4,4,> 20,20,7
CCCCCC#Cc1nc2c(N)ncnc2n1[C@H]1C[C@H](O)[C@@H](CO)O1,> 100,100,6,2,> 200,7,30,100,20,8,7,> 100,100,15

# Source: ChEMBL document CHEMBL1127647, “Synthesis and antiviral activities of 8-alkynyl-, 8-alkenyl-, and 8-alkyl-2'-deoxyadenosine analogues” (1994)
